In data set [1] the test system is SH-SY5Y. The data set is described as follows: Activation of PP2A in human SH-SY5Y cells assessed as restoration of cytostatin-induced phosphatase activity inhibition at 1 uM preincubated with compound for 24 hrs followed by okadaic acid addition and measured after 18 hrs by pNPP method. Type of data set: cell-based. As to conditions: filed as activator, time 42.0 hrs, in the assay text read “followed by cytostatin addition” for “followed by okadaic acid addition”. A digest of the protocol:
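Cells were SH-SY5Y (70000/well), preincubated 24 h with compound, then given cytostatin 2 μM plus compound 1 μM for 18 h; pNPP-measured phosphatase activity normalized to untreated control; mean ± SEM, at least 3 independent experiments.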

Data set [2] concerns SH-SY5Y. The data set is described as follows: Neuroprotective activity against okadaic acid-induced cytotoxicity in human SH-SY5Y cells assessed as protection against cell death at 1 uM incubated for 24 hrs by MTT assay relative to control. Type of data set: functional. A digest of the protocol:
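SH-SY5Y cells were pre-incubated 24 h with compound at 1 μM, then co-incubated with okadaic acid 20 nM for 20 h. Viability was read by MTT reduction. Results are % protection relative to okadaic acid-treated cells without compound, as mean ± SEM of at least 4 independent experiments.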

In data set [3] the test system is SH-SY5Y. The data set is described as follows: Neuroprotective activity against cytostatin-induced cytotoxicity in human SH-SY5Y cells assessed as protection against cell death at 1 uM […] by MTT assay relative to control. It counts as functional.
For the next data set, the system named is Cortical neurone. Kind of data set: Neuroprotective activity against glutamate-induced excitotoxicity in rat cortical neurons assessed as protection against cell damage at 1 uM preincubated with compound for 24 hrs followed by glutamate addition and measured after 20 hrs by MTT assay relative to control. Type of data set: functional. As to conditions: time 44 hrs. (Formazan colour is commonly taken as a measure of viable cells.)

In data set [4] the test system is SH-SY5Y. Kind of data set: Neuroprotective activity against rotenone/oligomycin-induced oxidative stress in human SH-SY5Y cells assessed as protection against cell death at 1 uM incubated for 20 to 24 hrs by MTT assay relative to control. Conditions: time 20-24 hrs.
The subject of data set [5] is SH-SY5Y. Kind of data set: Activation of PP2A in human SH-SY5Y cells assessed as restoration of okadaic acid-induced phosphatase activity inhibition at 1 uM preincubated with compound for 24 hrs followed by okadaic acid addition and measured after 18 hrs by pNPP method. Type of data set: cell-based. As to conditions: time 42.0 hrs. A digest of the protocol:
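SH-SY5Y cells (MEM/F12, 10% FBS, 70000 cells/well) preincubated 24 h with compound, then exposed to OA 15 nM plus compound 1 μM for 18 h; phosphatase activity by pNPP method, normalized to untreated control; mean ± SEM, at least 4 independent experiments.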

Data set [6] deals with Microtubule-associated protein tau (Homo sapiens) (UniProt P10636). Kind of data set: Inhibition of okadaic-acid induced tau hyperphosphorylation at Ser202/Thr205 residues in human SH-SY5Y cells at 0.1 uM preincubated with compound for 24 hrs followed by okadaic acid addition and measured after 20 hrs by Western blot analysis. Conditions: time 44.0 hrs. It counts as cell-based. A digest of the protocol: (§1)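 After 24 h preincubation with compound 0.1 μM, SH-SY5Y cells incubated 20 h with OA 20 nM plus compound; western blot for pTau (Ser202/Thr205) and pGSK-3β (Ser9); mean ± SEM of at least 3 independent experiments.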
(In general: In western blotting, separated proteins are transferred to a membrane and probed.)

Data set [7] has as its target Glycogen synthase kinase-3 beta (Homo sapiens) (UniProt P49841). The data set is described as follows: Inhibition of okadaic-acid induced GSK-3beta hyperphosphorylation at Ser9 residue in human SH-SY5Y cells at 0.1 uM preincubated with compound for 24 hrs followed by okadaic acid addition and measured after 20 hrs by Western blot analysis. It counts as cell-based. As to conditions: time 44.0 hrs. A digest of the protocol: as §1

Data set [8] in a line: Permeability of the compound in porcine brain by spectrophotometry based PAMPA-BBB assay. Conditions: pig. Background: In PAMPA a lipid-coated filter parts donor from acceptor wells.
Data set [9] has as its system HEK293T. The data set is described as follows: Activation of GFP-tagged PP2A-B55alpha (unknown origin) transfected in HEK293T cells using K-R-pT-I-R-R peptide as substrate assessed as recovery of OA-induced PP2A inhibition by measuring increase in substrate phospho hydrolysis at 1 uM measured at 15 to 30 mins by Malachite green method. It counts as cell-based. Conditions: Homo sapiens, filed as activator, time 15-30 min.

Data set [10] concerns HEK293T. The data set is described as follows: Activation of GFP-tagged PP2A-B56alpha (unknown origin) transfected in HEK293T cells using K-R-pT-I-R-R peptide as substrate assessed as recovery of OA-induced PP2A inhibition by measuring increase in substrate phospho hydrolysis at 1 uM measured at 15 to 30 mins by Malachite green method. Type of data set: cell-based. As to conditions: Homo sapiens, filed as activator, time 15-30 min.

Another data set has as its system Mus musculus. Kind of data set: Cognitive enhancing effect in LPS-induced mouse model of cognitive impairment assessed as fold change in time exploring the new object at 10 mg/ml, ip by object recognition test. Type of data set: functional. A digest of the protocol:
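Mice injected i.p. with LPS 1 mg/mL and co-injected i.p. with compound 10 mg/mL; object recognition test: day 1 arena familiarization, day 2 two identical objects, day 3 one replaced by an object differing in shape and size; exploration recorded 10 min; new vs old object exploration time compared; mean ± SEM.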

Calls of active or inactive are those of the source. The calls are words filed in the database; no cut-off is given here.

Chain of Microtubule-associated protein tau (Homo sapiens) (P10636 whole entry): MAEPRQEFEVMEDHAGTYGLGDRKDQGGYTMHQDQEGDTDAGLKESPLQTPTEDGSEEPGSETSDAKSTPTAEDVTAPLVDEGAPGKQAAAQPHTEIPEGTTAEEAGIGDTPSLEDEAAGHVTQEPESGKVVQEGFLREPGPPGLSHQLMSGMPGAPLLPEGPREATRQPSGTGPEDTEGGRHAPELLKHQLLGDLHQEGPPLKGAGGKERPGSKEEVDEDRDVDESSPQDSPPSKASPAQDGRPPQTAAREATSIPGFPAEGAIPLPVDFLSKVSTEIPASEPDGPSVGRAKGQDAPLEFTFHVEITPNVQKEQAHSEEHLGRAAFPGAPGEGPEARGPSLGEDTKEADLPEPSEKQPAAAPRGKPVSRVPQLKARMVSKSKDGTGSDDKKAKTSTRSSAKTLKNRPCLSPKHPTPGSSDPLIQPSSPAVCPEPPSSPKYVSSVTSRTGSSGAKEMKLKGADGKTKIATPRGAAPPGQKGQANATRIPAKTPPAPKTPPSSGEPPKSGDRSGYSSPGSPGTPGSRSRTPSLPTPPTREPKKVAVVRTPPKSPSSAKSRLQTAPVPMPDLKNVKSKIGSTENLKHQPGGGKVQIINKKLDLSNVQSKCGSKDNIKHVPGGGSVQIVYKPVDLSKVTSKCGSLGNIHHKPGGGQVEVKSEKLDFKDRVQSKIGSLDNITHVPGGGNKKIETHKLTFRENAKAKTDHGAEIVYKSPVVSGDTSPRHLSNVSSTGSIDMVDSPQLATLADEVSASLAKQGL
Chain of Glycogen synthase kinase-3 beta (Homo sapiens) (P49841 whole entry, looked up): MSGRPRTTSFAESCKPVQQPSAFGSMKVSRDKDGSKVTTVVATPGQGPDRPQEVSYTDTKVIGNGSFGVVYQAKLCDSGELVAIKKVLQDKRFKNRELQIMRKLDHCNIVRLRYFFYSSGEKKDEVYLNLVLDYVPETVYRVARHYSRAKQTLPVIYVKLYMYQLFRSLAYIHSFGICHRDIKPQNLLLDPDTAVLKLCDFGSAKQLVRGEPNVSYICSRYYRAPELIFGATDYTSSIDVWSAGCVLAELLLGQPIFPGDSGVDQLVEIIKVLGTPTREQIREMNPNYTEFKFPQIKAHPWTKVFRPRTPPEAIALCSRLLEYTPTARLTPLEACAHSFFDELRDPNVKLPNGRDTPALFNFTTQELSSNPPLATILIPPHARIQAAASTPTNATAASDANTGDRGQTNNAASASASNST

Take `CC1(C)OC[C@H]2O[C@H](C[C@@H](O)CO)C=C[C@@H]2O1`: in the data set on SH-SY5Y [1], the outcome was Active. Further, the Activity in the data set with SH-SY5Y [2] worked out at 45%; in the data set with SH-SY5Y [3] it was 56%; with Cortical neurone it was 15%; with SH-SY5Y [4] it was 24%.

On to `C=CC[C@@H]1C=C[C@H](O)[C@@H](CO)O1`, for which the result with SH-SY5Y [1] was Active. Also, the Activity in the data set with SH-SY5Y [2] is 72%; in the data set with SH-SY5Y [3], 45%; with Cortical neurone, 15%; in the data set with SH-SY5Y [4] it was 30%.

Turning to `OCCC[C@@H]1C=C[C@@H]2OC(c3ccccc3)OC[C@H]2O1` (some centres not stated), the Activity with SH-SY5Y [2] turned out to be 82%; in the data set on SH-SY5Y [3], 52%; in the data set on Cortical neurone, 12%; in the data set on SH-SY5Y [4], 29%.

Regarding `CC12CC3CC(C)(C1)CC(N)(C3)C2` [MEMANTINE], the Activity in the data set on SH-SY5Y [2] stood at 60%; with SH-SY5Y [3], 57%; with Cortical neurone it was 22%.

`O=C(OCCC[C@@H]1C=C[C@@H]2OC(c3ccccc3)OC[C@H]2O1)c1ccccc1` (some centres not stated): the outcome in the data set on SH-SY5Y [5] was inactive. For the same compound, the Activity in the data set on SH-SY5Y [2] came to 72%; in the data set with SH-SY5Y [3] it was 47%; in the data set with Cortical neurone it was 8%; in the data set on SH-SY5Y [4], 7%.

For `C=CC[C@@H]1C=C[C@H](OC(C)=O)[C@@H](COC(C)=O)O1`, the Activity stood at 84% in the data set on SH-SY5Y [2], 47% with SH-SY5Y [3], 19% with Cortical neurone and 23% in the data set with SH-SY5Y [4].

For the compound `C=CC[C@@H]1C=C[C@@H]2OC(c3ccccc3)OC[C@H]2O1` (some centres not stated), the Activity worked out at 80% in the data set with SH-SY5Y [2], 49% with SH-SY5Y [3], 15% in the data set with Cortical neurone and 26% in the data set on SH-SY5Y [4].

For the compound `O=C(OCCC[C@@H]1C=C[C@H](O)[C@@H](CO)O1)c1ccccc1`, the outcome in the data set with SH-SY5Y [5] was inactive. For the same compound, the Activity with SH-SY5Y [2] came to 20%; in the data set with SH-SY5Y [3], 1%; in the data set on Cortical neurone, 17%; in the data set on SH-SY5Y [4], 3%.

Turning to `CC1(C)OC[C@H]2O[C@H](CCCOC(=O)c3ccccc3)C=C[C@@H]2O1`, the outcome in the data set on SH-SY5Y [5] was inactive. Besides, the Activity is on record as 69% in the data set with SH-SY5Y [2], 37% with SH-SY5Y [3], 17% in the data set on Cortical neurone and 15% with SH-SY5Y [4].

On to `CC1(C)OC[C@H]2O[C@H](C[C@H](O)CO)C=C[C@@H]2O1`, for which the outcome in the data set with SH-SY5Y [5] (filed as activator), in the data set with SH-SY5Y [1], in the data set on HEK293T [9] and in the data set with HEK293T [10] was Active. The Activity in the data set with SH-SY5Y [2] is given as 72%; in the data set with SH-SY5Y [3] it was 64%; with Cortical neurone it was 20%; in the data set on SH-SY5Y [4] it was 16%. Further, the inhibition entry in data set [6] and in data set [7] was “Active” in each case. Besides, in [8], the permeability entry is “Permeable”. In the data set on Mus musculus, the “fold change (FC)” value was 2.4.

Turning to `OC[C@@H](O)C[C@@H]1C=C[C@@H]2OC(c3ccccc3)OC[C@H]2O1` (some centres not stated), the result with SH-SY5Y [1] was Active. Moreover, the Activity in the data set on SH-SY5Y [2] is reported as 73%; in the data set on SH-SY5Y [3], 54%; in the data set on Cortical neurone, 13%; with SH-SY5Y [4], 27%.

With `OC[C@H](O)C[C@@H]1C=C[C@@H]2OC(c3ccccc3)OC[C@H]2O1` (some centres not stated), the outcome in the data set with SH-SY5Y [5] (filed as activator) and with SH-SY5Y [1] was Active. The Activity with SH-SY5Y [2] came to 40%; in the data set with SH-SY5Y [3] it was 21%; in the data set on Cortical neurone, 29%; in the data set on SH-SY5Y [4], 10%.

With `C=CC[C@@H]1C=C[C@@H]2OC(C)(C)OC[C@H]2O1`, the Activity amounted to 50% in the data set on SH-SY5Y [2], 50% with SH-SY5Y [3], 8% in the data set with Cortical neurone and 63% in the data set on SH-SY5Y [4].

In the case of `COc1ccc2[nH]cc(CCNC(C)=O)c2c1` [MELATONIN], the Activity in the data set on SH-SY5Y [4] was found to be 28%.

Turning to `CC1(C)OC[C@H]2O[C@H](CCCO)C=C[C@@H]2O1`, the Activity amounted to 81% in the data set with SH-SY5Y [2], 45% in the data set with SH-SY5Y [3], 6% with Cortical neurone and 5% in the data set with SH-SY5Y [4].

(Values after ChEMBL document CHEMBL5346913, “C-glycosides analogues of the okadaic acid central fragment exert neuroprotection via restoration of PP2A-phosphatase activity: A rational design of potential drugs for Alzheimer's disease targeting tauopathies” (Eur J Med Chem, 2023).)
